Fibroblast inh = blocks proliferation of human lung fibroblasts; viability, % at 10 µM; 85,000 compounds, 1.1% hits; AID 719; LL 47 human lung fibroblast viability, ATP luminescence; stronger effect = lower value;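 active = viability at or below 50% in the single dose screen; inactive = viability above 50%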;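 note: compound exposure lasted 72 h before the ATP readout; 100% = median luminescence of untreated cell-only wells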
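Test system: LL 47 human lung fibroblasts / Incubation: 72 h compound exposure at 37 °C after overnight plating / Technique: luminescent ATP detection, CellTiter-Glo / Compound dosing: 0.1% DMSO in all compound wells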
HCT116 PTEN-null = suppresses growth of cells with PTEN deletion; HCT116 PTEN-null viability, CellTiter-Glo, 60 h; stronger effect = lower value; viability, % at 10 µM; 140,000 compounds, 1.2% hits;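 active = viability at or below a set limit, 4 SD under the median of all tested compounds, cut at about 3.7% in these data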;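 note: PTEN knockout HCT116 line with beta catenin targeted HCT116 as companion control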
HCT116 bCat-KO = beta-catenin-lacking colon tumor cell growth suppression. 140,000 compounds, 1.5% hits. HCT116 beta-catenin knockout viability, CellTiter-Glo, 60 h; stronger effect = lower value. viability, % at 10 µM;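 active = viability at or under a set limit, the compound median less 4 SD, cut at about 6% in these data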;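 note: 0% = Hyamine 1622 control at 20 µM and 100% = untreated cell control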
HUVEC inhibit = inhibitors of human endothelial cell proliferation. 86,000 compounds, 1.1% hits. viability, % at 10 µM (by protocol). HUVEC proliferation, CellTiter-Glo luminescence, 72 h; stronger effect = lower value. AID 648;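 active = viability at or below 30%; inactive = viability above 30%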;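 note: 100% = median luminescence of DMSO-only cell control wells on each plate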
H69AR growth 86K = growth inhibitors of human H69AR lung tumor cells; viability, % at 10 µM; H69AR lung tumor viability, ATP luminescence, 72 h; stronger effect = lower value; 85,000 compounds, 6% hits; AID 598;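 active = viability at or below 40%; inactive = viability above 40%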;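 note: multidrug resistant small cell line overexpressing MRP-1 efflux transporter; 100% = mean luminescence of untreated control wells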
* marks the source's active call; other numbers are inactive results; . = not tested or not shown. The entries come from a sample that favours hits as a whole.

SMILES	Fibroblast inh	HCT116 PTEN-null	HCT116 bCat-KO	HUVEC inhibit	H69AR growth 86K
CCOC(=O)C1CCN(Cc2ccc(O)c3ncccc23)CC1	78.8	1.9*	3.0*	80.1	1.1*
Cc1nnc(NC(=O)CSc2nc(C(C)C)nc3ccccc23)s1	.	37.0	57.3	.	.
CCN(CC)C(=S)SCC(=O)c1ccccc1	.	104.2	109.9	.	.
COc1ccc(CNC(=O)C(c2ccc(C)cc2)N(Cc2cccs2)C(=O)c2ccc3c(c2)OCCO3)cc1 (centres undefined)	.	35.1	37.2	.	.
CC(C)CNC(=O)CSc1nc(-c2cccs2)cc(C(F)(F)F)n1	101.3	91.0	85.9	99.8	94.6
COc1ccc(CNCCC(c2ccc(OC(C)C)cc2)C(C)C)cc1OC (centres undefined)	.	1.3*	1.2*	.	.
CCOC(=O)c1[nH]c2c(c1C)C(=O)CC(c1ccco1)C2 (centres undefined)	58.8	11.8	9.6	39.8	41.3
COc1ccc(N=C2NN=C(c3c(C)[nH]c4ccccc34)CS2)cc1	.	4.5	3.8*	.	.
O=C(Cc1cccs1)NCCSc1c(-c2ccc(Cl)cc2)[nH]c2ccccc12	.	12.3	4.7*	.	.
CCn1ncc(C2=NOC(C(=O)Nc3c(C)n(C)n(-c4ccccc4)c3=O)C2)c1C (centres undefined)	100.9	100.8	102.7	49.0	98.0
N#Cc1cc2sc3nnc(-c4ccncc4)n3c2cc1C#N	45.5*	13.5	6.4	56.6	28.9*
COc1ccc(CCN2C(=O)CN(Cc3ccccc3)CC2=O)cc1OC	.	0.1*	57.3	.	.
C=CCn1c(=O)c(C(=O)Nc2ccccc2C(=O)OCC)c(O)c2ccccc21	90.7	56.0	58.5	108.3	89.8
COc1ccc(/C=N/n2c(SC)nnc2-c2ccccc2)c(OC)c1OC	60.4	31.4	27.6	43.4	30.2*
COc1ccc(/C=C(\C#N)C(=O)NCc2cccs2)cc1OC	.	106.1	95.1	.	.
CCCn1c(SCC(=O)Nc2nnc(-c3ccccc3)s2)nnc1-c1ccccn1	102.3	99.1	98.2	94.3	91.1
COc1ccccc1C(=O)Nc1nnc(C)s1	.	120.1	98.3	.	.
COC(=O)c1ccc(NC(=S)NC2CCCCC2C)cc1 (centres undefined)	.	56.1	51.6	.	.
Cc1cc(NC(=O)CSc2nnc3c(C)cc4c(C)ccc(C)c4n23)no1	71.5	31.9	30.9	50.7	25.7*
COc1ccc2cc(CN(CCc3ccccc3)Cc3nnnn3CC3CCCO3)c(=O)[nH]c2c1 (centres undefined)	96.8	77.9	80.0	96.0	61.0
CCOC(=O)c1cc2sc(C)cc2n1CC(=O)NCc1ccc(F)cc1	94.9	85.6	95.8	66.9	30.4*
S=c1[nH]nc(-c2ccco2)n1/N=C/c1cccc(Cl)c1Cl	.	92.7	97.2	.	.
CCOc1ccccc1N1CCN(c2nc(N)c(C#N)c(CC#N)c2C#N)CC1	94.6	82.6	91.0	87.1	20.1*
CCOC(=O)N1CCC(NC(=O)c2cc3c(C)nc4ccccc4c3o2)CC1	103.3	84.4	85.4	80.3	57.5
CC(=O)Nc1c(C(=O)C2CC2)oc2ccccc12	90.7	91.0	102.0	97.1	85.7
SMILES	Fibroblast inh	HCT116 PTEN-null	HCT116 bCat-KO	HUVEC inhibit	H69AR growth 86K
Cc1cc(-c2csc(N)n2)c(C)n1CCC(C)C	102.5	75.7	80.0	90.8	86.2
Nc1c(C(=O)NCC2CCCO2)c2nc3ccccc3nc2n1-c1ccccc1 (centres undefined)	74.1	56.4	49.4	79.0	21.2*
COc1cccc2c(C)nc(Nc3nc(CSc4nnc(C)s4)cc(=O)[nH]3)nc12	.	71.2	69.2	45.8	59.7
Cc1nc(Nc2nc(-c3ccccc3)cc(=O)[nH]2)nc2ccccc12	13.2*	.	.	5.0*	14.3*
O=C(Nc1nnc(-c2ccc(F)cc2)o1)c1cc(Cl)sc1Cl	.	6.2	11.6	.	.
Cc1ccc(-n2nnnc2-c2ccco2)cc1	95.6	96.9	97.7	95.9	94.8
COc1ccc(NC(=O)c2oc3ccccc3c2NC(=O)COc2ccccc2OC)c(OC)c1	71.2	44.5	25.0	7.2*	19.1*
COc1cc(C2Nc3cccc4cccc(c34)N2)cc(OC)c1O	106.6	88.7	90.7	81.5	18.8*
Cn1c(C(=O)NCCCN2CCc3ccccc3C2)cc2c(=O)n(C)c3ccccc3c21	67.0	53.5	46.5	52.4	34.6*
O=C(Nc1nnc(-c2ccccc2SCc2ccccc2F)s1)Nc1ccccc1F	26.2*	1.4*	1.3*	65.8	15.9*
